Compounds with a hit are over-represented: about 5.1% of the library has one in this group of screens.
STAT3 activator – STAT3 signaling activation; activation (% of control), % at 5.6 µM; AID 871; 0.91% of 190,000 active; U3A cells, IL-6 STAT3-luciferase reporter, luminescence; 100% = signal with IL-6 EC80 alone;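 active = activation above the screen-wide mean of compound activation plus 3 SD, cut at about 130% in these data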
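Test system: STAT3-luciferase reporter U3A cells; Detection: reporter luminescence signal; Times: 1 h compound pre-exposure, 6 h IL-6 stimulation, 37 °C; Benchmarks: IL-6-only high control; Also added: IL-6 stimulus at 33 ng/mL final.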
STAT1 act – increases IFN-gamma driven STAT1 reporter signal; NIH 3T3 STAT1-luciferase reporter, luminescence; 100% = IFN-gamma alone, no compound; 2.6% of 200,000 active; activation (% of control), % at 5.5 µM;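 active = activation above the screen-wide mean activation plus 3 SD, cut at about 130% in these data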
STAT1 blocker – STAT1 signaling inhibition. NIH 3T3 STAT1-luciferase reporter, IFN-gamma, luminescence. inhibition, % at 5.5 µM. 0.35% of 200,000 active;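 active = inhibition above a set limit, the mean inhibition across all tested compounds plus 3 SD, cut at about 34% in these data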
NF-kB neuron act – compounds increasing NF-kB expression in human neuronal cells; NF-kB reporter expression; hits give high values; 1.6% of 190,000 active; fold change at 12.5 µM; AID 1239; in the data active = fold change above about 3.3
STAT3 blocker – STAT3 signaling inhibition; U3A cells, IL-6 STAT3-luciferase reporter, luminescence; host cell line lacks STAT1; inhibition, % at 5.5 µM; 0.89% of 190,000 active; AID 862;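 active = inhibition above the mean inhibition across all screened compounds plus 3 SD, cut at about 44% in these data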
APP 5'UTR act – APP 5'UTR luciferase reporter activation | SH-SY5Y APP 5'UTR luciferase reporter, luminescence; zero percent = DMSO vehicle wells | activation, % at 2 µM | 1% of 190,000 active;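 active = activation above a set limit, based on mean plus 3 SD of controls, cut at about 140% in these data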
A number is an active result; – = inactive; · = no result given.

SMILES	STAT3 activator	STAT1 act	STAT1 blocker	NF-kB neuron act	STAT3 blocker	APP 5'UTR act
N/C(=N\OC(=O)c1ccc(Cl)c(Cl)c1)c1cccnc1	–	–	–	4	–	–
N=C1C(c2nc3ccccc3s2)=C(O)CN1Cc1ccccc1	–	131	–	–	–	–
CC1CCCC(C)N1C(=O)c1cc2ncc(CCCl)cn2n1 (stereo not given)	–	–	–	–	–	–
COc1cccc(-n2c(SCC(=O)N3CCCCC3)nc3c([nH]c4ccccc43)c2=O)c1	·	–	–	–	·	–
COc1ccc(/C=C/C(=O)Nc2ccccc2C(F)(F)F)cc1	–	137	–	–	–	–
N/C(=N\OC(=O)c1ccccc1Cl)c1cccnc1	–	140	–	5.7	–	–
CCN1CCN(C(=O)c2ccc(CN(c3ccccc3)S(=O)(=O)c3ccccc3)cc2)CC1	–	–	–	–	–	–
CCc1cc[n+](-c2nc3ccccc3nc2[N-]S(=O)(=O)c2ccc(Br)s2)cc1	–	–	–	–	–	–
COc1cc(N/N=C/c2ccccc2O)ncn1	–	–	–	–	–	–
COc1ccc(NC(=S)Nc2cccc(C(F)(F)F)c2)c(C)c1	–	–	–	–	–	–
COc1cccc(NC(=O)C(=S)NC2CCCCC2)c1	–	130	–	7	–	156
Fc1ccc(/C=C/c2nnc(-c3cccs3)o2)cc1	–	128.9	–	4.17	–	–
O=c1oc2ccccc2cc1NCc1ccccc1O	–	–	–	3.6	–	–
CC(=O)C1=NN(c2ccccc2)C2(S1)S/C(=C\c1ccccc1)C(=O)N2c1ccccc1 (stereo not given)	–	–	–	–	–	–
O=C(NCCc1ccccc1)c1nc2c(nnn2Cc2ccccc2Cl)c(=O)[nH]1	133.1	–	–	–	–	–
COC(=O)c1sc(S(=O)(=O)Nc2ccc(C)cc2)c(C(=O)OC)c1C	–	–	–	–	–	–
Cc1[nH]n(-c2ccc(Cl)cc2)c(=O)c1C(=O)c1ccccc1	–	–	–	–	–	–
O=C(Oc1ccccc1N1C(=O)C2CC=CCC2C1=O)c1ccc(Br)cc1 (stereo not given)	–	–	–	–	–	–
CCOc1ccc(C(C)=O)cc1CSC(=N)N	–	–	–	·	–	–
Clc1ccc(C2=NNC(=NCc3ccccc3)SC2)cc1	–	–	–	–	–	–
COc1ccc(C(=O)Nc2ccc([N+](=O)[O-])cn2)c(OC)c1	–	147.6	–	4.42	–	143.2
Oc1ccc(Cl)cc1C1=NNC(c2ccc(Cl)cc2)C1 (stereo not given)	–	129.7	–	–	–	–
CCC1(CC)NC(=O)N(CC(=O)OCC(=O)Nc2ccc(F)c(F)c2F)C1=O	–	–	–	·	–	–
CC(C)CCNC(=O)CCCCn1c(=O)[nH]c2ccsc2c1=O	–	–	–	–	–	–
COCCCNC(=S)NNC(=O)c1csc2ccccc12	–	–	–	–	–	–
SMILES	STAT3 activator	STAT1 act	STAT1 blocker	NF-kB neuron act	STAT3 blocker	APP 5'UTR act
O=C(COc1ccc(Cl)cc1)Nc1ccc(Cl)cn1	–	–	–	–	–	–
CC(=O)c1cccc(NC(=O)c2cc(C(C)C)on2)c1	–	–	–	3.9	–	–
Cc1ccc(N=Nc2[nH]c3ccccc3c2O)cc1	171	130	–	–	–	–
Cc1ccc(SCC(=O)Nc2cccc(-c3nnc(-c4ccco4)o3)c2)cc1	–	134.4	–	–	–	–
Cc1ccc(-c2nnc(-c3ccccc3)o2)cc1	–	–	–	7.87	–	–
Clc1ccccc1Cn1nnc(-c2ccccc2)n1	–	141	–	–	–	–
Cc1ccc(-c2nc(-c3ccccn3)no2)cc1Cl	–	–	79	–	99	159
CN(C)c1cccc(C(=O)Nc2cccc(F)c2)c1	–	132	–	–	–	–
CC(=O)Oc1cccc(N2C(=O)c3ccc(C(=O)O)cc3C2=O)c1	–	–	–	–	–	–
CC(/C=N/NC(=O)Cc1cccs1)=C\c1ccco1	–	–	–	–	–	–
COc1cccc(C(=O)Nc2ccccc2N2CCCC2)c1	–	–	–	–	–	–
Cc1ccc(C#N)c(SCC(=O)Nc2nccs2)n1	–	–	–	–	–	175.0
CCN=C1NN=C(c2cc(C)n(Cc3ccco3)c2C)CS1	–	–	44.6	–	81.7	–
N#Cc1cnc(SCCc2ccccc2)nc1N	–	–	–	–	–	–
COCCNC(=S)N(CCc1c(C)[nH]c2ccccc12)Cc1ccco1	–	–	–	–	–	–
CCC(=O)Nc1nc2ccc(S(C)(=O)=O)cc2s1	–	131	–	–	–	–
CCN(CC)c1ccc(-c2nn3c(-c4ccccc4OC)nnc3s2)cc1	136.3	–	–	–	–	–
O=C(Nc1ccccc1)N1CC=C(c2ccccc2)CC1	–	145	–	–	–	–
